High-throughput results from PubChem.
Rows were chosen to be rich in hits. Some 2.9% of all compounds tested hit in one or more screens of this group.
Jurkat viability = reduces viability or proliferation of Jurkat cells. Jurkat E6.1 viability, ATP luminescence, 48 h. inhibition, % at 4 µM. hit rate 1.2% among 56,000. AID 463;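 active means inhibition above the mean inhibition of all tested compounds plus 3 SD, cut at about 28% in these data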
SF1 activator = activates the human nuclear receptor SF-1; Q13285; CHO-K1 Gal4-SF-1 LBD luciferase reporter; % increase over DMSO SF-1-specific signal; activation, % at 10 µM; hit rate 1.9% among 65,000; AID 522;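 active means activation above the mean activation of all tested compounds plus 3 SD, cut at about 50% in these data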
Target sequence (Q13285 whole entry, looked up, the tested form may be a part): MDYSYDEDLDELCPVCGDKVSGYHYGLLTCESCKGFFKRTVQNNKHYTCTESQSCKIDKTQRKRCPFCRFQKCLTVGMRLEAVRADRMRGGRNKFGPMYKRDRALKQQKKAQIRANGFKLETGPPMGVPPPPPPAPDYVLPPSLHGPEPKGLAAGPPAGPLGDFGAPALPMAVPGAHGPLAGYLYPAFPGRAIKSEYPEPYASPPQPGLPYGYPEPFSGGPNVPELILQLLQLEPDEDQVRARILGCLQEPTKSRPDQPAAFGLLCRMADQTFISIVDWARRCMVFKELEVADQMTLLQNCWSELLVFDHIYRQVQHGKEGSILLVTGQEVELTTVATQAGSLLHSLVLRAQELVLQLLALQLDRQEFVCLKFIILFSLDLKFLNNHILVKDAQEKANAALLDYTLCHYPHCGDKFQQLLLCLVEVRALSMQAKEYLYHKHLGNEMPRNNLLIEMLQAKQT
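material = CHO-K1 cells with Gal4–hSF-1 LBD chimera plus Gal4-driven luciferase | compound = 10 µM single point, 1% DMSO | incubation = 20 h compound exposure at 37 °C after 1 h cell settling | measured by = SteadyLite luciferase luminescence | evaluation = percent activation relative to DMSO median and mock-transfected background | control set = DMSO negative control and −SF1 background wells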
HEK293 NFkB inh = inhibitors of the PMA/ionomycin-induced NF-kB reporter in HEK293 cells; HEK-293 NF-kB luciferase reporter, luminescence; inhibition, % at 3 µM; AID 465; hit rate 0.21% among 62,000;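 active means inhibition above the mean of all tested compounds plus 3 SD, cut at about 40% in these data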
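Reagent: PMA plus ionomycin mix as NF-kB-activating stimulus. Assay system: NF-kB luciferase reporter HEK-293 cells. Technique: luminescence from luciferase substrate reagent. Incubation: 1 h compound pre-incubation, 16 h PMA/ionomycin at 37 °C. Benchmarks: DMSO only as uninhibited control, 10 µM reference inhibitor as full inhibition. Repeats: tested once.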
RORa activator = RORA (human) activation; CHO-K1 Gal4-RORA LBD luciferase reporter, luminescence; percent increase over mock-subtracted basal signal; activation, % at 10 µM; hit rate 1.5% among 65,000;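 active means activation above the mean of all tested compounds plus 3 SD, cut at about 49% in these data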
MT1-MMP txn act = MT1-MMP promoter transcription activation. HT1080 MT1-MMP promoter luciferase reporter, luminescence, overnight; hits give high values. activation factor at 10 µM. hit rate 0.16% among 86,000. AID 750;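 active means activation factor of at least 2 for MT1-MMP transcription at 10 µM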
Each line names hits and unclear results; the compound was inactive in the other large screens.

O=C(Nc1ccccc1)N(O)c1ccc(Cl)cc1	SF1 activator 58
COc1ccccc1NC(=O)N(Cc1ccco1)Cc1cc2cc(C)cc(C)c2[nH]c1=O	none
CCOC(=O)c1ccccc1NC(=O)CN(c1ccccc1)S(=O)(=O)N(C)C	none
Cc1ccc(NC(=O)C(=O)c2c(-c3ccccc3)cc3ccccn23)cc1S(=O)(=O)N1CCOCC1	none (no result: Jurkat viability, SF1 activator, HEK293 NFkB inh, RORa activator)
O=C(/C=C\Nc1ccc2c(c1)OCO2)c1ccccn1	HEK293 NFkB inh 48 (no result: MT1-MMP txn act)
c1ccc(CCc2nc(-c3ccccc3)no2)cc1	none (no result: Jurkat viability, SF1 activator, HEK293 NFkB inh, RORa activator)
CCc1ccc(N(CC(=O)Nc2ccc(OC)cc2OC)S(C)(=O)=O)cc1	none
O=c1c2ccccc2nnn1CSc1nnc(-c2cccs2)n1Cc1ccccc1	Jurkat viability 28.5 (no result: MT1-MMP txn act)
O=c1cc(CSc2nnc(-c3cccs3)n2Cc2ccccc2)nc2sc3ccccc3n12	Jurkat viability 70.7
Cc1cc(C)cc(-n2nnc(C(=O)NCc3ccco3)c2N)c1	none
Nc1c(C(=O)NC2CCCC2)sc2nc(-c3cccs3)ccc12	SF1 activator 59.7
CCCc1cc(C(=O)NCc2cccs2)no1	SF1 activator 50.1
CCCc1ccc(OCc2ccc(C(=O)N3CCN(c4ccccn4)CC3)o2)c(OC)c1	RORa activator 50
O=C(c1ccc2c(c1)OCO2)N(c1ccc(Cl)cc1)C1C=CS(=O)(=O)C1 (centres undefined)	none
Cc1ccc(S(=O)(=O)Nc2cccc3ncccc23)s1	Jurkat viability 30.7
Cn1c(SCc2ccccc2Cl)nnc1-c1cnccn1	SF1 activator 56.1, RORa activator 51.5 (no result: Jurkat viability)
CCN(CC)c1ccc2cc(NC(=O)CCC(=O)O)c(=O)oc2c1	HEK293 NFkB inh 53 (no result: MT1-MMP txn act)
O=C1c2ccccc2S(=O)(=O)N1Cc1nc2ccccc2s1	none (no result: MT1-MMP txn act)
CCOC(=O)c1c(C)c(C(=O)Nc2cc(OC)ccc2OC)c(C)n1CC	Jurkat viability 35
CCOC(=O)N1CCN(c2cc3[nH]c(=S)[nH]c3cc2F)CC1	none
O=C(COC(=O)c1ccc(Br)o1)NCc1ccco1	none (no result: Jurkat viability)
Cn1ncc(Cl)c1C(=O)Nc1ccc(Cl)cn1	none (no result: Jurkat viability, SF1 activator, HEK293 NFkB inh, RORa activator)
O=C(NCCc1ccc(Cl)cc1)c1cnc2n(c1=O)CCS2	none
C[C@@H](C(=O)Nc1ccc2ccccc2c1)[C@@H]1C[C@@]1(C)[C@@H](NS(=O)(=O)c1ccc2ccccc2c1)c1ccccc1	none (no result: Jurkat viability, SF1 activator, HEK293 NFkB inh, RORa activator)
Cc1ccc2nc(-c3ccccc3)cn2c1	HEK293 NFkB inh 70.8
COC(=O)c1ccc(C(NC(=O)OCc2ccccc2)/C(F)=C/[C@@H](C)C(=O)NCc2nn(-c3ccccc3)nc2C)cc1 (some centres undefined)	none (no result: Jurkat viability, SF1 activator, HEK293 NFkB inh, RORa activator)
COc1cccc(CN(C)CC(=O)NC(=O)NCc2ccco2)c1	none
CN1CCN(Cc2ccc(OCc3ccccc3)cc2)CC1	none
CCOc1ccc(Nc2cc(C)nc(N3CCOCC3)n2)cc1	none
COc1ccc(-c2cn3ccc4ccccc4c3n2)cc1	MT1-MMP txn act 2.5 (no result: Jurkat viability, SF1 activator, HEK293 NFkB inh, RORa activator)
Cc1cc(NC(=O)CCCSc2nc(-c3ccco3)cc(C(F)(F)F)n2)n(-c2ccccc2)n1	none (no result: Jurkat viability, SF1 activator, HEK293 NFkB inh, RORa activator)
C=CCn1c(=O)/c(=C/c2cc(OC)c(OC)c(OC)c2)s/c1=C(/C#N)c1nc2ccccc2n1C	none (no result: Jurkat viability)
COCCOC(=O)c1[nH]c2c(c1C)C(=O)CC(c1ccc(F)cc1)C2 (centres undefined)	Jurkat viability 75.4
CN1CCN(S(=O)(=O)c2ccc(Sc3nnc(-c4cccs4)n3-c3ccccc3)nc2)CC1	none
CCn1nnc(-c2ccccc2NS(=O)(=O)c2ccc(S(=O)(=O)N(C)C3CCCCC3)cc2)n1	none (no result: Jurkat viability, SF1 activator, HEK293 NFkB inh, RORa activator)
CC(C)Oc1ccc(C2C(C(=O)c3ccco3)=C(O)C(=O)N2Cc2cccnc2)cc1 (centres undefined)	RORa activator 70
CCOC1(C(F)(F)F)NC(=O)N(Cc2ccc(OC)cc2)C1=O (centres undefined)	none
CCOc1ccc(N(CC)S(=O)(=O)c2ccc3c(c2)oc(=O)n3C)cc1	Jurkat viability 66.3
c1ccc2oc(CCc3nc4ccccc4o3)nc2c1	none
Clc1ccc(-c2nnc(-c3ccccc3Cl)o2)cc1	RORa activator 86.5
COc1cccc(CC(NC(C)=O)C(=O)NC2CCN(c3c4c(nc5ncnn35)CCC4)CC2)c1 (centres undefined)	SF1 activator 72
